Screening data deposited in PubChem by Sanford-Burnham Center for Chemical Genomics.
Only a sample is shown.
Apaf1 activ: human Apaf-1 activation. Apaf-1 apoptosome caspase-3 activation, DEVD-Rh110 fluorescence; hits give low values. AID 489031. actives 0.31% (n = 330,000). O14727. activity change, negative = activation, % at 20 µM;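 active = activity change at or below -40% at 20 µM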
Target sequence (O14727 whole entry, looked up): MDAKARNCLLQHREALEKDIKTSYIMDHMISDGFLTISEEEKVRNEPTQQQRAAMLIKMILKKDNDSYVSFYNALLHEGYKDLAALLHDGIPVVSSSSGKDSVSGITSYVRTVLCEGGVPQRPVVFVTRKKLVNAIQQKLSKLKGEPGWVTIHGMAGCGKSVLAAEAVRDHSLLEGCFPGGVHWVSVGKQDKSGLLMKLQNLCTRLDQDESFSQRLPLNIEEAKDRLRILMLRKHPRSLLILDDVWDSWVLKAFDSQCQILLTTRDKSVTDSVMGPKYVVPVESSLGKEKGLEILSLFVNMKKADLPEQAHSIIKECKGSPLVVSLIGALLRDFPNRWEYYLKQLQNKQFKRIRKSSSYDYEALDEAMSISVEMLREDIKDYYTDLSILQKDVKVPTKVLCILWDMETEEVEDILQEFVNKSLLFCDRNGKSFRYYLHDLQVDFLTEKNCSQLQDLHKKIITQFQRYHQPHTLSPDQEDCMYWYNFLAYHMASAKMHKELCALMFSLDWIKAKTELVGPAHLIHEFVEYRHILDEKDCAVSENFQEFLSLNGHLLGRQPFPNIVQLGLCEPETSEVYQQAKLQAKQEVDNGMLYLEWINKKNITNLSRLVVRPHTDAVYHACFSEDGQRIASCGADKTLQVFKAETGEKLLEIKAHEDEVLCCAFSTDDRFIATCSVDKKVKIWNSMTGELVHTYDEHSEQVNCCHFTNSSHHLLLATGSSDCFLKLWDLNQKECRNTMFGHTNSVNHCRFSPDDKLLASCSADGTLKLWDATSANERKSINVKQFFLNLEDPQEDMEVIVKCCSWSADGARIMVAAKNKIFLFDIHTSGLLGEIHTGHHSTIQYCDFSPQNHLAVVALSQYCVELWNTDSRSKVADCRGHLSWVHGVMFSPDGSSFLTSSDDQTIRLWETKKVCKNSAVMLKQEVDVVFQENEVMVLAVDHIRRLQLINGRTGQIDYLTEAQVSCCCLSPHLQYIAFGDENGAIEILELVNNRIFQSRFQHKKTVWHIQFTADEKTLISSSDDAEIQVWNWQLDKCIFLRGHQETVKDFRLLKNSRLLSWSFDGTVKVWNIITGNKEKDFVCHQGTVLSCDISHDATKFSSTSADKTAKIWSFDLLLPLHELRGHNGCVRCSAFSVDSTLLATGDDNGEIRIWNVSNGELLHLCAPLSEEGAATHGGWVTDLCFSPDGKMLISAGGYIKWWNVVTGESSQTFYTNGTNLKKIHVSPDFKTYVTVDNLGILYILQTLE
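Assay system – biochemical Apaf-1 apoptosome reconstitution · Medium – 20 mM HEPES buffer, pH 7.5, containing CHAPS and BSA · Incubation – 30 min preincubation, 50 min reaction, room temperature · Measured by – Caspase-3-released Rh110 fluorescence, 540 nm emission, 480 nm excitation · Read-out – Caspase-3 cleavage activity downstream of Apaf-1 activation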
Rh110 interf act: Rh110 signal interference in Apaf-1 activator counter-screen; shares compounds with Apaf1 activ; Rh110 fluorescence interference, quenched caspase reaction, Ex480/Em540; fluorescence interference (activity change), % at 20 µM, hits read low; 980 tested, under 10 active; AID 504616;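 active = mean activity change at or below -40% when tested at 20 µM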
Apaf-1 act conf: confirmation of human Apaf-1 activators. shares compounds with Apaf1 activ. reconstituted apoptosome caspase-3 activity, DEVD-Rh110 fluorescence; hits give low values. activity change, negative = activation, % at 20 µM. actives 5% (n = 980). AID 504617;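 active = mean activity change at or below -40%, meaning activation of 40% or more, at 20 µM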
Numbers stand for hits; i = inactive; nt = no result shown.

SMILES | Apaf1 activ | Rh110 interf act | Apaf-1 act conf
Cc1cc(OCc2nn[nH]n2)c2c(C)c(Cc3ccccc3)c(=O)oc2c1 | -45.1 | i | i
COc1ccc(C(=O)CN2C(=O)c3ccccc3C2=O)cc1 | -164.6 | i | i
Nc1c(C(=O)NCCN2CCOCC2)c2nc3ccccc3nc2n1CCc1ccccc1F | i | nt | nt
Cc1ccccc1Oc1ncnc2oc(-c3ccccc3)cc12 | -75.5 | i | i
CC(C)(C)NC(=O)C[C@H]1C[C@H](C(=O)N2CCOCC2)[C@@]2(CCC3CCCC3)c3[nH]c4ccc(Cl)cc4c3CCN2C1=O | i | nt | nt
CCCCC1=CC2=C(c3ccco3)C(=O)C(C)(OC(=O)c3ccc(OC)cc3)C(=O)C2=CN1C1CC1 (stereo not drawn) | i | nt | nt
O=C(C[C@H]1C[C@H](C(=O)N2CCOCC2)[C@@]2(CCC3CCCC3)c3[nH]c4cc(-c5ccco5)ccc4c3CCN2C1=O)NCCCn1ccnc1 | i | nt | nt
C#CCOCCOCCOCCNc1nc(N2CCN(C(=O)CCCCCCCCCCNC(=O)Cn3cc(CCCCCN)nn3)CC2)nc(N2CCN(C(=O)CCCCCCCCCCNC(=O)[C@H]([C@@H](C)CC)n3cc(CCCCCN)nn3)CC2)n1 | i | nt | nt
Nc1scc2c(C(=O)N/N=C/c3ccc(Cl)cc3)nn(-c3ccccc3)c(=O)c12 | i | nt | nt
C/C(=C\c1ccccc1)C1Nc2cccc3cccc(c23)N1 | i | nt | nt
O=C1C2=C(c3ccccc31)[N+](=O)C1CCCCC1N2[O-] (stereo not drawn) | i | nt | nt
CCCCc1nc(N2CCN(C(=O)c3ccco3)CC2)c(C#N)c2c1CCCC2 | i | nt | nt
Cc1cc(N2CCN(c3ccc([N+](=O)[O-])c4cccnc34)CC2)c2ccccc2n1 | i | nt | nt
CN1CCc2nc(SCc3ccc(Cl)cc3)c(C#N)c(-c3cccs3)c2C1 | i | nt | nt
N#CC(c1nc2ccccc2nc1N1CCCC1)S(=O)(=O)c1ccccc1 (stereo not drawn) | i | nt | nt
Oc1ccc2ccccc2c1C=NC12CN3CCN(CN(C3)C1)C2 | i | nt | nt
CCCCCCCCCCCCCCCC(O)C(N)CO (stereo not drawn) | i | nt | nt
CN(C(=O)COC(=O)c1cc(S(=O)(=O)N2CCOCC2)c(Cl)cc1Cl)C1CCS(=O)(=O)C1 (stereo not drawn) | -155.9 | i | i
CC(=O)N(C1=C(N)C(=O)c2ccccc2C1=O)c1ccccc1 | i | nt | nt
Cc1cc(C)c2nc(N(CCN(C)C)C(=O)c3ccc(S(=O)(=O)N(C)CC4CCCO4)cc3)sc2c1 (stereo not drawn) | i | nt | nt
CC(C)(C)NC[C@H](O)COc1nsnc1N1CCOCC1 | i | nt | nt
Cc1ccc(SCC(=O)Nc2nccs2)cc1 | -524.1 | i | i
CCCCCc1cc(=O)oc2c(C(CCN3CCCC(C)C3)c3cc(OC)c(OC)c(OC)c3)c(OC)cc(OC)c12 (stereo not drawn) | i | nt | nt
CCc1cc2c(=O)nc3n(c2s1)Cc1ccccc1/C3=C(/O)c1cccc([N+](=O)[O-])c1 | -198.2 | i | i
COCCCOc1cc(NCc2ccccc2)c2ncn(C(C)C)c2c1 | i | nt | nt
SMILES | Apaf1 activ | Rh110 interf act | Apaf-1 act conf
COc1ccc2nc(C)cc(N/N=C/c3ccc(F)cc3)c2c1 | i | nt | nt
CC12COC3(P(=O)(c4ccccc4)c4ccccc4)CC1CCC23CP(=O)(c1ccccc1)c1ccccc1 (stereo not drawn) | i | nt | nt
COC(=O)CCC(=O)OC1(C)C(=O)C2=CN(CC(C)C)C(c3ccc(OC)cc3)=CC2=C(Br)C1=O (stereo not drawn) | i | nt | nt
CC(N=Cc1cccc(O)c1O)c1ccccc1 (stereo not drawn) | i | nt | nt
O=C(NCCCO)Nc1ccc2nc(-c3ccco3)c(-c3ccco3)nc2c1 | i | nt | nt
CCN1/C(=C/C(C)=C/c2sc3ccccc3[n+]2CC)Sc2ccccc21 | i | nt | nt
CC(C)c1ccc(NC(=O)C2CC(=O)N(C3CCCC3)C2)cc1 (stereo not drawn) | -96 | i | i
c1nc(NCC2(N3CCOCC3)CCCCC2)c2ccsc2n1 | -312.6 | i | i
CN(Cc1ccc(F)cc1)C(=O)CNC(=O)c1cccs1 | i | nt | nt
N#Cc1c(N2CCCC(O)C2)nc(N)c2c(N)nc3c(c12)CC(=O)N3C12CC3CC(CC(C3)C1)C2 (stereo not drawn) | i | nt | nt
CC(C)CNC(=O)c1c(F)c(F)c(F)c(F)c1F | -53.7 | i | i
CC(C)NS(=O)(=O)c1ccc(OCC(=O)N(C)Cc2ccccc2)cc1 | -555.1 | i | i
CCN(CC)C(=O)CSc1nc2ccccc2c(=O)n1CC | -176 | i | i
C#CCOCCOCCOCCNc1nc(N2CCN(C(=O)CCCCCCCCCCNC(=O)Cn3cc(C[C@@H](C)O)nn3)CC2)nc(N2CCN(C(=O)CCCCCCCCCCNC(=O)[C@H](CCCCN)n3cc(C[C@@H](C)CC)nn3)CC2)n1 | i | nt | nt
O=C(CSc1ccc2nnc(-c3ccccc3)n2n1)N1CCCCC1 | -113 | i | i
CCSCCC(NC1=CC(=O)CC(C)(C)C1)C(=O)O (stereo not drawn) | i | nt | nt
CCCCOc1ccc(C(=O)NCC(=O)NCC(c2cccs2)N2CCOCC2)cc1 (stereo not drawn) | i | nt | nt
C[C@H](CO)N1C[C@H](C)[C@@H](CN(C)Cc2ccc(-c3ccccc3)cc2)Oc2c(NC(=O)Cc3ccccc3)cccc2C1=O | i | nt | nt
Clc1ccc2nsnc2c1NC1=NCCN1 | i | nt | nt
Clc1ccc(/C=N/Nc2ncnc3ccccc23)cc1Cl | i | nt | nt
CCSc1nnc2nc3[nH]c4c(C)cccc4c3nn12 | -76 | i | i
Cc1c(O)cccc1C(=O)N[C@@H](CSc1ccccc1)[C@H](O)CN1C[C@H]2CCCC[C@H]2C[C@H]1C(=O)NC(C)(C)C | i | nt | nt
C#CCOCCOCCOCCNc1nc(N2CCN(C(=O)[C@H](Cc3cc4ccccc4[nH]3)n3cc([C@@H](N)C(C)CC)nn3)CC2)nc(N2CCN(C(=O)[C@H](Cc3cc4ccccc4[nH]3)n3cc([C@@H](N)Cc4ccc(O)cc4)nn3)CC2)n1 (stereo partly drawn) | i | nt | nt
COC(=O)CCC(=O)OC1(C)C(=O)C2=CN(C3CCCC3)C(c3ccc(OC)cc3)=CC2=C(Br)C1=O (stereo not drawn) | i | nt | nt
Clc1ccc(-c2nnc3sc(Cc4cccs4)nn23)cc1 | i | nt | nt
SMILES | Apaf1 activ | Rh110 interf act | Apaf-1 act conf
Cc1ccc(-n2nc3ccc(N)cc3n2)cc1C | i | nt | nt
Cc1ccc(C(=O)N2CCCN(c3nc4cc5c(cc4cc3C#N)OCO5)CC2)cc1 | i | nt | nt
CN(CCO)c1nc(N)c2c(N)nc3c(c2c1C#N)CC(=O)N3Cc1cccs1 | i | nt | nt
CCOC(=O)c1c(N)n(CCOC(=O)c2cccs2)c2nc3ccccc3nc12 | i | nt | nt
CC(=O)N(/N=C1\Sc2ccccc2C1=O)c1cccc(C)c1 | i | nt | nt
CCN(CC)S(=O)(=O)c1ccc(N/N=C(\C)c2ccc3c(c2)OCO3)c([N+](=O)[O-])c1 | -41.3 | i | i
O=C1CC(CC(=O)N/N=C/c2ccccc2[N+](=O)[O-])=NN1 | i | nt | nt
Cc1cccc(C)c1NC(=O)CSCC(=O)c1ccc(O)c(O)c1 | -161 | i | i
O=C(COC(=O)c1cc(Cl)ccc1Cl)NCCN1C(=O)CSC1=O | i | nt | nt
O=C(C[C@H]1C[C@H](C(=O)N2CCCCC2)[C@@]2(CCc3ccccc3)c3[nH]c4cc(-c5ccco5)ccc4c3CCN2C1=O)NCCN1CCOCC1 | i | nt | nt
COc1cc(NC2CCCCC2O)c2nc(-c3ccc(Cl)cc3)ccc2c1 (stereo not drawn) | i | nt | nt
CCC1=NNc2cccc3c(OC)ccc1c23 | i | nt | nt
CCOC(=O)c1c(NC(=O)CN2CCN(C(=O)c3ccco3)CC2)sc2c1CCCC2 | i | nt | nt
CN(C)CCCNC(=O)C[C@H]1C[C@H](C(=O)N2CCCCC2)[C@@]2(CCc3ccccc3)c3[nH]c4cc(-c5ccco5)ccc4c3CCN2C1=O | i | nt | nt
COc1ccc(CC2S/C(=N/N=C/c3ccccc3O)NC2=O)cc1 (stereo not drawn) | -524 | i | i
CC1=NN(c2ccccc2)C(=O)/C1=C\c1ccc(Br)s1 | i | nt | nt
CCC(C)(C)C1CCc2c(sc(N)c2C(N)=O)C1 (stereo not drawn) | -48 | i | i
